Values joined by “and” are separate entries in the source; they are usually repeats but may differ in a detail not shown here. Identical values can stand only once.
Legend:
CYP2C9 [1] = molecular target: T1, CYP2C9 (Homo sapiens, UniProt P11712); experiment: Drug metabolism in human liver microsomes assessed as CYP2C9-mediated metabolism by measuring parent compound remaining at 10 pmol/ml after 60 mins in absence of NADPH by LC-MS/MS analysis; assay type: ADME; details: read-out: Stability
CYP2C9 [2] = molecular target: T1, CYP2C9; experiment: Drug metabolism in human liver microsomes assessed as CYP2C9-mediated metabolism by measuring compound half life at 10 pmol/ml preincubated for 10 mins followed by NADPH addition measured after 10 mins by LC-MS/MS analysis; assay type: ADME
CYP2C9 [3] = molecular target: T1, CYP2C9; experiment: Drug metabolism in human liver microsomes assessed as CYP2C9-mediated metabolism by measuring parent compound remaining at 10 pmol/ml after 60 mins in presence of NADPH by LC-MS/MS analysis; assay type: ADME; details: read-out: Stability
Cytochrome P450 2C9 [4] = molecular target: T2, Cytochrome P450 2C9 (Homo sapiens, UniProt P11712); experiment: Drug metabolism in human liver microsomes assessed as CYP2C9-mediated metabolism by measuring compound intrinsic clearance at 10 pmol/ml preincubated for 10 mins followed by NADPH addition measured after 10 mins by LC-MS/MS analysis; assay type: ADME
T2 sequence (P11712 whole entry): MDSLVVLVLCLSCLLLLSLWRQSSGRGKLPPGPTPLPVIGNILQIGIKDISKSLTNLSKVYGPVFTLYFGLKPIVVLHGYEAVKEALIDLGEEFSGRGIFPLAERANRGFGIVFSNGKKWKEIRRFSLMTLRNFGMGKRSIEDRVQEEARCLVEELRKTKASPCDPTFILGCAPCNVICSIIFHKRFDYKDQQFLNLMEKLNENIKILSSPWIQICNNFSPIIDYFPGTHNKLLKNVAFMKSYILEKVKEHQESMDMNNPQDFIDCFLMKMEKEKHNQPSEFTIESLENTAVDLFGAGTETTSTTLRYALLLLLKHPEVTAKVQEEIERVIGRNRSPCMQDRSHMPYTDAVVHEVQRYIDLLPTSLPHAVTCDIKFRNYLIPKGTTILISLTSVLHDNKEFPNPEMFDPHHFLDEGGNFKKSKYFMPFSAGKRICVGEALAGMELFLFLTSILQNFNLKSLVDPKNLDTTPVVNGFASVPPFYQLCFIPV

[5] = Stability of the compound in ethanol at 37 degC for 4 days; assay type: physicochemical; details: 96 h
Cytochrome P450 2C19 = Cytochrome P450 2C19 (Homo sapiens, UniProt P33261); experiment: Inhibition of CYP2C19 (unknown origin); assay type: ADME
Cytochrome P450 2C19, sequence (P33261 whole entry): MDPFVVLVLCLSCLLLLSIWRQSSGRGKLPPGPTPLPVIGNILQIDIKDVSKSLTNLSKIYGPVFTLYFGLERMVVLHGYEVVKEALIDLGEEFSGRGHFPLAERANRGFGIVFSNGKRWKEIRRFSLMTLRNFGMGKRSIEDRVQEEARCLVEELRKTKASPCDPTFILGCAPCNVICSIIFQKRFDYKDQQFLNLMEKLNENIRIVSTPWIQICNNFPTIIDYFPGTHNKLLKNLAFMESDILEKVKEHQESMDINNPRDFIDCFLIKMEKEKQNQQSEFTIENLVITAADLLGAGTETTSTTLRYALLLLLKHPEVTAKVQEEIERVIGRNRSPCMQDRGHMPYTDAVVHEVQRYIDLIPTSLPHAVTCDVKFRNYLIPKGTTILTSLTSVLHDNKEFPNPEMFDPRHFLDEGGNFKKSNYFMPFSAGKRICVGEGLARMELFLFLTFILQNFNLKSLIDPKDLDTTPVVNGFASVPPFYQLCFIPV

[6] = Stability of the compound in solid state assessed as compound purity after 80 days; assay type: physicochemical; details: 1920 h
Plasma [7] = experiment: Drug metabolism in Sprague-Dawley rat plasma assessed as (-)-Lesinurad formation at 10 mg/kg, po administered as single dose via gavage by LC-MS/MS analysis; assay type: ADME, organism-based; details: in vivo
Cytochrome P450 2C9 [8] = molecular target: T2, Cytochrome P450 2C9; experiment: Inhibition of CYP2C9 (unknown origin); assay type: ADME
[9] = molecular target: Voltage-gated inwardly rectifying potassium channel KCNH2 (Homo sapiens, UniProt Q12809); experiment: Inhibition of human ERG
Voltage-gated inwardly rectifying potassium channel KCNH2, sequence (Q12809 whole entry): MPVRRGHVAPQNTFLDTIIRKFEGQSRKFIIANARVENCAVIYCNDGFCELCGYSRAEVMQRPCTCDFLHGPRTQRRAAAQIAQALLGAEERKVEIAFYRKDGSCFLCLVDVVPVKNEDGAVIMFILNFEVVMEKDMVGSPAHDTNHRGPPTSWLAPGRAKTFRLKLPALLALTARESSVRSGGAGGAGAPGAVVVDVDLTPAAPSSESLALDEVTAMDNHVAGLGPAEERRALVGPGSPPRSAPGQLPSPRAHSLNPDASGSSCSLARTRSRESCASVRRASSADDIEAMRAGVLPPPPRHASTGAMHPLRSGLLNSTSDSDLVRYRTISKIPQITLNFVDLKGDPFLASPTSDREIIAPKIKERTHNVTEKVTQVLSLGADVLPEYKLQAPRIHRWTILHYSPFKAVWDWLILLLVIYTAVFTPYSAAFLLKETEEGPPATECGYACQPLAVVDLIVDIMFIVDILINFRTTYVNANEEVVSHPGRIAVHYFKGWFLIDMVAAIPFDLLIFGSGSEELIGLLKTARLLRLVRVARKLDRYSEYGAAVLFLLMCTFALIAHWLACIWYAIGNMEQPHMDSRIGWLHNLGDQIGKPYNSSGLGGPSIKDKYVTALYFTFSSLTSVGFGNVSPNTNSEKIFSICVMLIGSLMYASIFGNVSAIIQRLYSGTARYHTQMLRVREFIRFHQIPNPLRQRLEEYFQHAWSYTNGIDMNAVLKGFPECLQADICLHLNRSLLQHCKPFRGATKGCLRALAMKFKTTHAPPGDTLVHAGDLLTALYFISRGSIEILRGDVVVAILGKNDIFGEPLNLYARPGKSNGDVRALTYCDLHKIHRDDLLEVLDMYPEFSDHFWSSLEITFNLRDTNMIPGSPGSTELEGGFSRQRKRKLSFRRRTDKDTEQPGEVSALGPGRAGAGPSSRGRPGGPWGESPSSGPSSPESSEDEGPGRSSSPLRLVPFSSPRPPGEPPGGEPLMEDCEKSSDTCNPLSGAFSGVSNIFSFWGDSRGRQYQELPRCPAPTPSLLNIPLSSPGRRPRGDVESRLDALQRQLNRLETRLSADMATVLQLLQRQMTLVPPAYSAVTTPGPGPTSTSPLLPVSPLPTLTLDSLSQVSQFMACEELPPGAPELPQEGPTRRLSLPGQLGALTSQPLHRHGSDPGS

[10] = Drug recovery in cynomolgus monkey urine at 2 mg/kg, iv administered as single bolus dose measured at 24 hrs post dose by LC-MS/MS analysis; assay type: ADME, organism-based, Macaca fascicularis; details: read-out: Drug recovery
Procedure, shortened: (§1)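 Male cynomolgus monkeys received a single 2 mg/kg IV or 10 mg/kg PO dose. Plasma and urine were collected over time periods, and the two atropisomers were quantified separately. Urine values are the mean concentration over 0-24 h. Data are mean±SD, n=3.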

[11] = Drug metabolism in cynomolgus monkey assessed as (-)-Lesinurad level in urine at 10 mg/kg, po administered as single dose via gavage measured at 24 hrs post dose by LC-MS/MS analysis; assay type: ADME, organism-based, Macaca fascicularis; details: in vivo, read-out: Drug metabolism; procedure, shortened: as §1
[12] = Drug level in cynomolgus monkey urine at 2 mg/kg, iv administered as single bolus dose measured at 24 hrs post dose by LC-MS/MS analysis; assay type: ADME, organism-based, Macaca fascicularis; details: read-out: Drug uptake; procedure, shortened: as §1
Cytochrome P450 3A4 = Cytochrome P450 3A4 (Homo sapiens, UniProt P08684); experiment: Inhibition of CYP3A4 (unknown origin); assay type: ADME
Cytochrome P450 3A4, sequence (P08684 whole entry): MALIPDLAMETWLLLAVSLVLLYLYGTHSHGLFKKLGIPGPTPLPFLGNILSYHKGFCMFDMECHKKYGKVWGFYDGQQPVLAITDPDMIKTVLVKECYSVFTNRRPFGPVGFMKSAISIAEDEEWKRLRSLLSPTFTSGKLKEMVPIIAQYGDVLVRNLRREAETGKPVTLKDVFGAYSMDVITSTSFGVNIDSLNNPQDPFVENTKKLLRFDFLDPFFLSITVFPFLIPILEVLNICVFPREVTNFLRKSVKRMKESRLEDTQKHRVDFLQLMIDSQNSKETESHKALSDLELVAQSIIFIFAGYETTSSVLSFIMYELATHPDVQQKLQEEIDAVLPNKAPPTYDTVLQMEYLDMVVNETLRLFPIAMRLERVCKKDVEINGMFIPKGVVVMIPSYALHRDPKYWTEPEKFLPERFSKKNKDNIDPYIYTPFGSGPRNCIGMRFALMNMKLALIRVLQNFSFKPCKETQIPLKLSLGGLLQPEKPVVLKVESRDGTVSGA

Cytochrome P450 2D6 = Cytochrome P450 2D6 (Homo sapiens, UniProt P10635); experiment: Inhibition of CYP2D6 (unknown origin); assay type: ADME
Cytochrome P450 2D6, sequence (P10635 whole entry): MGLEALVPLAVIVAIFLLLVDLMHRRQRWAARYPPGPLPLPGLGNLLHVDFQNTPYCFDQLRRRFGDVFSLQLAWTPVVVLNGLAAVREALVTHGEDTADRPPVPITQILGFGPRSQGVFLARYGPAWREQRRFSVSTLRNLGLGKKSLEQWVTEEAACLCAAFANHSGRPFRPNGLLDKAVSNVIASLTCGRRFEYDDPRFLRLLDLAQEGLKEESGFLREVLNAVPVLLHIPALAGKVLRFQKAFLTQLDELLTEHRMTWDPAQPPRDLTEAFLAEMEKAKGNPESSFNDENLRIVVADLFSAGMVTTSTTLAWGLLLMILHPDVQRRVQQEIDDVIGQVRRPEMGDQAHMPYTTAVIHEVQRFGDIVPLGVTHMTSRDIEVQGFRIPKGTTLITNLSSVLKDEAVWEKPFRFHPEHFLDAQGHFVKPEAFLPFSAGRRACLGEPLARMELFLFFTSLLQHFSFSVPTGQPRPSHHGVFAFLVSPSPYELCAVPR

Cytochrome P450 2C9 [13] = molecular target: T2, Cytochrome P450 2C9; experiment: (§2) Drug metabolism in human liver microsomes assessed as CYP2C9-mediated metabolism by measuring parent compound remaining at 250 pmol/ml after 60 mins in presence of NADPH by LC-MS/MS analysis; assay type: ADME; details: microsomes, 1 h
CYP2C9 [14] = molecular target: T1, CYP2C9; experiment: as §2; assay type: ADME; details: liver microsomes, read-out: Stability
Cytochrome P450 1A2 = molecular target: T3, Cytochrome P450 1A2 (Homo sapiens, UniProt P05177); experiment: Inhibition of CYP1A2 (unknown origin); assay type: ADME
T3 sequence (P05177 whole entry): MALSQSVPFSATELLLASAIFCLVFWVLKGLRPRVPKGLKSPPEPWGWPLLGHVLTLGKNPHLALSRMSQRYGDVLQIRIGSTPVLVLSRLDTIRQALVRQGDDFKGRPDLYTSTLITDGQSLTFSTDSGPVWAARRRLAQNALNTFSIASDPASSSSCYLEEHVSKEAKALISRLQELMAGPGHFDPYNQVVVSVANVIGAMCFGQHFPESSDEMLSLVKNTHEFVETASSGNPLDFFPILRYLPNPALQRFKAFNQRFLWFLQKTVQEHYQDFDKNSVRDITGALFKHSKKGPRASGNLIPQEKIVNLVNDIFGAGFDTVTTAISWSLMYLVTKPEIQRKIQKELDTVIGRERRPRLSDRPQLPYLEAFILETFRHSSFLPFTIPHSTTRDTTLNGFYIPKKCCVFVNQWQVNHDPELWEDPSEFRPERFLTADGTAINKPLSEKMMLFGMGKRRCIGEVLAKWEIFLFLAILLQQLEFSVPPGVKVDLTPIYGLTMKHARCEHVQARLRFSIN

Cytochrome P450 2C9 [15] = molecular target: T2, Cytochrome P450 2C9; experiment: Drug metabolism in human liver microsomes assessed as CYP2C9-mediated metabolism by measuring compound intrinsic clearance at 250 pmol/ml preincubated for 10 mins followed by NADPH addition measured after 10 mins by LC-MS/MS analysis; assay type: ADME
[16] = Drug metabolism in cynomolgus monkey assessed as (-)-Lesinurad level in urine at 2 mg/kg, iv administered as single bolus dose measured at 24 hrs post dose by LC-MS/MS analysis; assay type: ADME, organism-based, Macaca fascicularis; details: in vivo; procedure, shortened: as §1
Plasma [17] = experiment: Drug metabolism in Sprague-Dawley rat plasma assessed as (+)-Lesinurad formation at 2 mg/kg, iv administered as single bolus dose by LC-MS/MS analysis; assay type: ADME, organism-based; details: in vivo
[18] = Drug metabolism in cynomolgus monkey assessed as (+)-Lesinurad level in urine at 10 mg/kg, po administered as single dose via gavage measured at 24 hrs post dose by LC-MS/MS analysis; assay type: ADME, organism-based, Macaca fascicularis; details: in vivo, read-out: Drug metabolism; procedure, shortened: as §1
[19] = Drug recovery in cynomolgus monkey urine at 10 mg/kg, po administered as single dose via gavage measured at 24 hrs post dose by LC-MS/MS analysis; assay type: ADME, organism-based, Macaca fascicularis; details: read-out: Drug recovery; procedure, shortened: as §1
Plasma [20] = experiment: Stability in human plasma at 37 degC up to 2 hrs; assay type: ADME, cell-free
[21] = Apparent permeability from apical to basolateral side in MDCK cells expressing MDR1; assay type: ADME, cell-based, Canis lupus familiaris; details: dog
[22] = Apparent permeability from basolateral to apical side in MDCK cells expressing MDR1; assay type: ADME, cell-based, Canis lupus familiaris; details: dog
Cynomolgus monkey [23] = experiment: AUC (0 to infinity) in cynomolgus monkey at 10 mg/kg, po administered as single dose via gavage by LC-MS/MS analysis; assay type: ADME, organism-based, Macaca fascicularis; set-up: dose 10 mg/kg, route oral, time infinity; details: in vivo
[24] = Apparent plasma clearance in cynomolgus monkey at 2 mg/kg, iv administered as single bolus dose by LC-MS/MS analysis; assay type: ADME, organism-based, Macaca fascicularis; details: read-out: CL(app); procedure, shortened: as §1
[25] = Stability of the compound in solid state assessed as racemization after 80 days; assay type: physicochemical; details: 1920 h
[26] = Stability of the compound in DMSO at 80 degC for 4 days; assay type: physicochemical; details: 96 h
[27] = Drug level in cynomolgus monkey urine at 10 mg/kg, po administered as single dose via gavage measured at 24 hrs post dose by LC-MS/MS analysis; assay type: ADME, organism-based, Macaca fascicularis; details: in vivo, read-out: Drug uptake; procedure, shortened: as §1
Cytochrome P450 2C9 [28] = molecular target: T2, Cytochrome P450 2C9; experiment: (§3) Drug metabolism in human liver microsomes assessed as CYP2C9-mediated metabolism by measuring parent compound remaining at 250 pmol/ml after 60 mins in absence of NADPH by LC-MS/MS analysis; assay type: ADME; details: microsomes, 1 h
CYP2C9 [29] = molecular target: T1, CYP2C9; experiment: as §3; assay type: ADME; details: liver microsomes, read-out: Stability
Plasma [30] = experiment: Drug metabolism in Sprague-Dawley rat plasma assessed as (+)-Lesinurad formation at 10 mg/kg, po administered as single dose via gavage by LC-MS/MS analysis; assay type: ADME, organism-based; details: in vivo
[31] = Drug metabolism in cynomolgus monkey assessed as (+)-Lesinurad level in urine at 2 mg/kg, iv administered as single bolus dose measured at 24 hrs post dose by LC-MS/MS analysis; assay type: ADME, organism-based, Macaca fascicularis; details: in vivo, read-out: Drug metabolism; procedure, shortened: as §1
Cytochrome P450 2C9 [32] = molecular target: T2, Cytochrome P450 2C9; experiment: Drug metabolism in human liver microsomes assessed as CYP2C9-mediated mono-oxidative metabolite formation at 250 pmol/ml preincubated for 10 mins followed by NADPH addition measured after 10 mins by LC-MS/MS analysis; assay type: ADME; details: 0.25 µM
Plasma [33] = experiment: Stability in Sprague-Dawley rat plasma at 37 degC up to 2 hrs; assay type: ADME, cell-free
Cytochrome P450 2C9 [34] = molecular target: T2, Cytochrome P450 2C9; experiment: (§4) Drug metabolism in human liver microsomes assessed as CYP2C9-mediated metabolism by measuring compound half life at 250 pmol/ml preincubated for 10 mins followed by NADPH addition measured after 10 mins by LC-MS/MS analysis; assay type: ADME; details: microsomes, 10 min
CYP2C9 [35] = molecular target: T1, CYP2C9; experiment: as §4; assay type: ADME; details: liver microsomes
[36] = (§5) AUC (0 to infinity) in cynomolgus monkey at 2 mg/kg, iv administered as single bolus dose by LC-MS/MS analysis; assay type: ADME, organism-based, Macaca fascicularis; set-up: dose 2 mg/kg, time infinity, route intravenous; details: in vivo
Cynomolgus monkey [37] = experiment: as §5; assay type: ADME, organism-based, Macaca fascicularis; set-up: dose 2 mg/kg, time infinity, route intravenous; details: in vivo
Plasma [38] = experiment: Drug metabolism in Sprague-Dawley rat plasma assessed as (-)-Lesinurad formation at 2 mg/kg, iv administered as single bolus dose by LC-MS/MS analysis; assay type: ADME, organism-based; details: in vivo

T1 sequence (P11712 whole entry): as the sequence (P11712 whole entry) above

SMILES: O=C(O)Cc1ccccc1Nc1c(Cl)cccc1Cl [DICLOFENAC]
- remaining at 1 h, 10 pmol/ml (CYP2C9 [1]): 112%
- half-life at 10 pmol/ml (CYP2C9 [2]): 0.205 h
- remaining at 1 h, 10 pmol/ml (CYP2C9 [3]): 3.3%
- CLint (Cytochrome P450 2C9 [4]): 5.6 µL/min/pmol

SMILES: O=C(O)CSc1nnc(Br)n1-c1ccc(C2CC2)c2ccccc12 [LESINURAD]
- Stability [5]: Stable
- IC50 (Cytochrome P450 2C19): 61.7 µM and 10.6 µM and 10.8 µM
- Stability [6]: Stable
- Drug metabolism (Plasma [7]): Metabolite_Notdetected
- IC50 (Cytochrome P450 2C9 [8]): > 100 µM and 78.7 µM and 31.2 µM
- IC50 [9]: > 30 µM
- dose excreted at 24 h [10]: 20%
- concentration [11]: 153 µM
- concentration ([12]; in vivo, 24 h): 15.7 µM
- concentration at 24 h ([12]; urine): 16.3 µM
- IC50 (Cytochrome P450 3A4): 74.4 µM and 32.4 µM and 31 µM
- IC50 (Cytochrome P450 2D6): 32.6 µM and 92.1 µM and > 100 µM
- Stability (Cytochrome P450 2C9 [13]): 74.9%
- remaining at 1 h, 250 pmol/ml (CYP2C9 [14]): 61.8%
- IC50 (Cytochrome P450 1A2): 17.3 µM and 39.3 µM and 21.9 µM
- CLH (Cytochrome P450 2C9 [15]): 0.04 µL/min/pmol and < 0.02 µL/min/pmol
- Drug metabolism [16]: 5.4 µM
- Drug metabolism (Plasma [17]): Metabolite_Notdetected
- concentration [18]: 38 µM
- dose excreted at 24 h [19]: 20%
- Stability (Plasma [20]): Stable
- Papp A→B ([21]; MDCK-MDR1): 1.34 ×10⁻⁶ cm/s
- Papp ([21]; mdck): 1.29 ucm/s and 1.26 ucm/s
- Papp B→A ([22]; MDCK-MDR1): 1.98 ×10⁻⁶ cm/s
- Papp ([22]; mdck): 1.84 ucm/s and 1.62 ucm/s
- AUC (Cynomolgus monkey [23]): 83.9 µM·h and 37.3 µM·h
- clearance [24]: 3.3 mL/min/kg
- Stability [25]: Stable
- Stability [26]: Stable
- concentration [27]: 120 µM and 47.8 µM
- Stability (Cytochrome P450 2C9 [28]): 108.9%
- remaining at 1 h, 250 pmol/ml (CYP2C9 [29]): 110%
- Drug metabolism (Plasma [30]): Metabolite_Notdetected
- concentration [31]: 2.8 µM
- Drug metabolism (Cytochrome P450 2C9 [32]): Metabolite_Detected
- Stability (Plasma [33]): Stable
- t1/2 (Cytochrome P450 2C9 [34]): > 2.42 h
- half-life at 250 pmol/ml (CYP2C9 [35]): 1.5 h
- AUC(0-inf) [36]: 26.7 µM·h
- AUC (Cynomolgus monkey [37]): 19.2 µM·h
- Drug metabolism (Plasma [38]): Metabolite_Notdetected

Source: ChEMBL document CHEMBL4000255, “Discovery and Assessment of Atropisomers of (±)-Lesinurad” (ACS Med Chem Lett, 2017)
